The text below walks through data of ChEMBL document CHEMBL1143578, “From 1-acyl-beta-lactam human cytomegalovirus protease inhibitors to 1-benzyloxycarbonylazetidines with improved antiviral activity. A straightforward approach to convert covalent to noncovalent inhibitors” (J Med Chem, 2005).

The subject of test [1] is HEL. Kind of test: Effective concentration required to reduce Varicella-Zoster virus 07/1(TK-) plaque formation after 5 days in HEL fibroblast cell line. The class given is functional, cell-based. The settings on record: Homo sapiens, 120 h. The method in brief: (§1)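 Confluent HEL cells were inoculated with VZV at 20 PFU/well for 2 h. Residual virus was removed and varying compound concentrations were added in duplicate. Plaques were counted after 5 days. EC50 is the concentration halving plaque formation relative to untreated controls.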

For test [2], the system named is HEL. Kind of test: Cytotoxic concentration required to reduce HEL cell growth. Format: functional. The note with it: Homo sapiens. Put shortly:
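HEL cells seeded at 5 × 10³ cells/well and allowed to proliferate 24 h, then exposed to a range of compound concentrations for 3 days at 37 °C. Cell number was counted with a Coulter counter. CC50 is the concentration giving 50% growth reduction versus untreated controls, read from plots of cell number (% of control) against concentration.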

For test [3], the system named is HEL. Kind of test: Effective concentration required to inhibit human cytomegalo virus AD-169 induced cytopathicity in HEL fibroblast cell line after 7 days of postinfection. Format: functional, cell-based. The note with it: 168 h. The method in brief: (§2)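 Confluent HEL fibroblasts were infected with 100 PFU/well for 2 h, then residual virus was removed. Cells were incubated with a range of compound concentrations, in duplicate, for 7 days at 37 °C. Cells were ethanol-fixed and Giemsa-stained, and cytopathogenicity was scored microscopically. EC50 was read from plots of % cytopathogenicity against concentration.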

Test [4] has as its system HEL. Description: Minimum cytotoxic concentration required to cause a microscopically visible alteration of HEL fibroblast cell morphology. The settings on record: Homo sapiens. The class given is functional. Put shortly: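 HEL cell morphology was examined under the microscope after compound exposure. MCC is the lowest concentration producing a detectable alteration in morphology.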

Test [5] has as its system HEL. Description: Effective concentration required to reduce Varicella-Zoster virus OKA(TK) plaque formation after 5 days in HEL fibroblast cell line. Format: functional, cell-based. The note with it: Homo sapiens, 120 h. The method in brief: as §1
For test [6], the system named is HEL. Kind of test: Effective concentration required to inhibit human cytomegalo virus Davis induced cytopathicity in HEL fibroblast cell line after 7 days of postinfection. The class given is functional, cell-based. The settings on record: 168 h. Put shortly:
as §2

By EC50 is commonly meant the concentration needed to bring the measured effect to its halfway point. A higher EC50 goes with weaker potency. The term CC50 denotes the concentration giving 50% cytotoxicity. Low readings indicate greater toxicity to the cells, high ones lower toxicity to the cells.

On to `COC(=O)[C@]1(Cc2ccccc2)CC(=O)N1C(=O)N[C@@H](C)c1ccccc1`, for which the EC50 in the test with HEL [1], in the test with HEL [3] and in the test with HEL [5] was above 50 µM in each case. In the test on HEL [2], this compound displayed a CC50 above 50 µM. This compound returned an MCC in the test on HEL [4] above 50 µM.

Consider `C[C@H](NC(=O)N1C(=O)C[C@]1(Cc1ccccc1)C(=O)OC(C)(C)C)c1ccccc1`, for which the EC50 in the test on HEL [1] was 14 µM; in the test on HEL [5], above 50 µM. In addition, in the test with HEL [4], the MCC was found to be 200 µM.

As for `COC(=O)[C@]1(Cc2ccccc2)CCN1C(=O)N[C@@H](C)c1ccccc1`, the EC50 in the test with HEL [1] was 50 µM; with HEL [3] it was above 20 µM; with HEL [5], 50 µM. Besides, the CC50 in the test with HEL [2] was above 50 µM. For the same compound, in the test on HEL [4], the MCC was above 50 µM.

Regarding `C[C@H](NC(=O)N1C(=O)C[C@]1(Cc1ccccc1)C(=O)O)c1ccccc1`, the EC50 with HEL [1] was 111 µM; in the test with HEL [6], above 200 µM. The same compound displayed an MCC in the test on HEL [4] above 200 µM.

`CC(C)(C)NC(=O)C1(Cc2ccccc2)CCN1C(=O)OCc1ccccc1` (stereo not given): the EC50 in the test on HEL [1] was above 16 µM; in the test with HEL [6], 4.4 µM; with HEL [3] it was 5.5 µM; in the test with HEL [5], above 3.2 µM. For the same compound, half-maximal cytotoxicity in the test with HEL [2] (CC50) was put at 36 µM. Also, in the test with HEL [4], the MCC was at least 16 µM.

For the compound `C[C@@H](NC(=O)N1C(=O)C[C@]1(Cc1ccccc1)C(=O)OC(C)(C)C)c1ccccc1`, the EC50 with HEL [1] and in the test with HEL [5] was above 50 µM throughout. Also, the MCC in the test on HEL [4] is above 200 µM.

For `CC(C)(C)OC(=O)[C@]1(Cc2ccccc2)CC(=O)N1C(=O)Nc1ccccc1`, the EC50 in the test on HEL [1] is 13 µM; in the test on HEL [6], 50 µM; in the test on HEL [3], 50 µM; with HEL [5], 33 µM. Also, the MCC in the test with HEL [4] is 200 µM.

`CC(C)(C)OC(=O)N1C(=O)CC1(Cc1ccccc1)C(=O)OC(C)(C)C` (stereo not given): the EC50 with HEL [6] and with HEL [3] was above 200 µM each time. Further, the MCC with HEL [4] is above 200 µM.

As for `Nc1nc2c(ncn2COCCO)c(=O)[nH]1` [ACYCLOVIR], the EC50 was 111 µM in the test on HEL [1], 20 µM with HEL [6], 17 µM with HEL [3] and 7.1 µM in the test on HEL [5]. Moreover, the CC50 in the test on HEL [2] was 511 µM. This compound also registered an MCC in the test on HEL [4] above 1200 µM.

On to `Nc1nc2c(ncn2COC(CO)CO)c(=O)[nH]1` [GANCICLOVIR], for which the MCC in the test with HEL [4] is above 1500 µM.

As to `COC(=O)[C@@]1(Cc2ccccc2)CCN1C(=O)N[C@@H](C)c1ccccc1`, the EC50 with HEL [1] was above 50 µM; with HEL [3], above 20 µM; in the test with HEL [5], above 50 µM. Further, the CC50 in the test with HEL [2] was above 50 µM. Moreover, in the test with HEL [4], the MCC is above 50 µM.

For the compound `CNC(=O)[C@H](C)NC(=O)C1(Cc2ccccc2)CCN1C(=O)OCc1ccccc1` (stereo not given in full), the EC50 with HEL [1] was above 50 µM; with HEL [6], 5 µM; in the test with HEL [3], 7.4 µM; with HEL [5] it was above 50 µM. The same compound returned a CC50 in the test on HEL [2] above 50 µM. In the test with HEL [4], the MCC was above 50 µM.

Take `C[C@H](NC(=O)C1(Cc2ccccc2)CCN1C(=O)OCc1ccccc1)C(N)=O` (stereo not given in full): the EC50 with HEL [1] was above 80 µM; in the test with HEL [6], 32 µM; in the test with HEL [3] it was 39 µM; with HEL [5] it was above 80 µM. Also, in the test on HEL [2], the CC50 was 50 µM. The same compound displayed an MCC with HEL [4] of at least 400 µM.

With `CC(C)(C)OC(=O)C1(Cc2ccccc2)CCN1C(=O)OCc1ccccc1` (stereo not given), the EC50 with HEL [1] was above 2 µM; with HEL [6] it was 0.6 µM; in the test with HEL [3], 0.7 µM; with HEL [5] it was above 2 µM. This compound also returned an MCC in the test on HEL [4] of 5 µM.

Regarding `Nc1ccn(C[C@@H](CO)OCP(=O)(O)O)c(=O)n1` [CIDOFOVIR], the EC50 in the test on HEL [6] was 1 µM; with HEL [3], 0.6 µM. In the test with HEL [4], this compound registered an MCC above 1400 µM.

As for `C[C@H](NC(=O)C1(Cc2ccccc2)CCN1C(=O)OCc1ccccc1)C(=O)OC(C)(C)C` (stereo not given in full), the EC50 is above 16 µM in the test with HEL [1], 4.4 µM in the test on HEL [6], 16 µM in the test on HEL [3] and 16 µM with HEL [5]. In addition, the CC50 in the test on HEL [2] was determined as 33 µM. This compound also had an MCC in the test with HEL [4] of 80 µM.

As to `C[C@H](NC(=O)C1(Cc2ccccc2)CCN1C(=O)OCc1ccccc1)C(=O)O` (stereo not given in full), the EC50 in the test on HEL [1] is above 80 µM; in the test with HEL [6], above 80 µM; in the test on HEL [3], above 400 µM; in the test on HEL [5], above 80 µM. For the same compound, the CC50 in the test with HEL [2] came to 124 µM. In addition, the MCC in the test with HEL [4] was at least 400 µM.

As to `C[C@H](NC(=O)N1C(=O)C[C@@]1(Cc1ccccc1)C(=O)OC(C)(C)C)c1ccccc1`, the EC50 in the test with HEL [1] stood at 20 µM; in the test with HEL [5] it was 37 µM. The compound further displayed an MCC in the test on HEL [4] of 200 µM.

As to `COC(=O)[C@@]1(Cc2ccccc2)CC(=O)N1C(=O)N[C@@H](C)c1ccccc1`, the EC50 in the test with HEL [1], with HEL [3] and in the test with HEL [5] was above 50 µM each time. The compound also gave a CC50 with HEL [2] above 50 µM. Further, the MCC in the test on HEL [4] is above 50 µM.

As for `CC(C)(C)OC(=O)C1(Cc2ccccc2)CC(=O)N1C(=O)OCc1ccccc1` (stereo not given), the results for the EC50 with HEL [1] and in the test with HEL [5] were 8 µM and 12 µM, respectively. The compound further had an MCC in the test on HEL [4] of 50 µM.

`O=C(OCc1ccccc1)N1CCC1(Cc1ccccc1)C(=O)NC1CCCCC1` (stereo not given): the EC50 amounted to 5.1 µM with HEL [1], 3.2 µM with HEL [6], 5.9 µM with HEL [3] and 7.8 µM in the test with HEL [5]. In the test with HEL [2], this compound came in with a CC50 of 37 µM. The MCC in the test on HEL [4] was at least 16 µM.

Consider `C[C@@H](NC(=O)N1C(=O)C[C@]1(Cc1ccccc1)C(=O)O)c1ccccc1`, for which the EC50 in the test with HEL [1] and in the test on HEL [5] was above 200 µM each time. In the test on HEL [4], this compound came in with an MCC of 200 µM.

Turning to `C[C@@H](NC(=O)N1C(=O)C[C@@]1(Cc1ccccc1)C(=O)O)c1ccccc1`, the EC50 was 151 µM in the test on HEL [1] and above 200 µM in the test on HEL [6]. In the test with HEL [4], the MCC is above 200 µM.

`O=C1C[C@H](Cc2ccccc2)N1C(=O)NCc1ccccc1` registered a CC50 in the test on HEL [2] above 250 µM.

With `COC(=O)N1CCC1(Cc1ccccc1)C(=O)N[C@@H](C)C(N)=O` (stereo not given in full), the EC50 was 346 µM in the test on HEL [1], above 400 µM in the test on HEL [6], above 400 µM in the test with HEL [3] and above 400 µM in the test on HEL [5]. In the test on HEL [2], this compound had a CC50 above 200 µM. Also, the MCC in the test with HEL [4] is above 400 µM.

Take `O=c1[nH]c(=O)n([C@H]2C[C@H](O)[C@@H](CO)O2)cc1/C=C/Br` [BRIVUDINE]: the values for the EC50 in the test on HEL [1], in the test on HEL [6] and in the test on HEL [3] were 103 µM, above 100 µM and above 100 µM, respectively. In the test with HEL [2], the CC50 was 249 µM. Besides, the MCC with HEL [4] was 1200 µM.

For `COC(=O)[C@H](C)NC(=O)C1(Cc2ccccc2)CCN1C(=O)OCc1ccccc1` (stereo not given in full), the EC50 in the test on HEL [1], in the test on HEL [6], in the test on HEL [3] and in the test on HEL [5] was above 80 µM in each case. The compound also yielded a CC50 in the test on HEL [2] of 50 µM. In the test on HEL [4], this compound displayed an MCC of 400 µM.

Regarding `C[C@@H](NC(=O)N1C(=O)C[C@@]1(Cc1ccccc1)C(=O)OC(C)(C)C)c1ccccc1`, the EC50 in the test on HEL [1] was 23 µM; in the test on HEL [5] it was above 50 µM. In addition, the MCC in the test with HEL [4] came to 200 µM.

For the compound `C[C@H](NC(=O)N1C(=O)C[C@@]1(Cc1ccccc1)C(=O)O)c1ccccc1`, the results for the EC50 in the test on HEL [1] and with HEL [5] were 110 µM and above 200 µM, respectively. In the test on HEL [4], this compound gave an MCC of 200 µM.

As for `C[C@@H](NC(=O)N1CCC1(Cc1ccccc1)C(=O)OC(C)(C)C)c1ccccc1` (stereo not given in full), the EC50 in the test on HEL [1] came to 25 µM; with HEL [6], 33 µM; in the test on HEL [3], 40 µM; in the test with HEL [5], 36 µM. In addition, it took 57 µM to reach half-maximal cytotoxicity in the test with HEL [2] (CC50). The compound further gave an MCC in the test on HEL [4] of 400 µM.
